Results on two compounds are retold here after ChEMBL document CHEMBL5360543, “Designed multiple ligands for the treatment of type 2 diabetes mellitus and its complications: Discovery of (5-arylidene-4-oxo-2-thioxothiazolidin-3-yl)alkanoic acids active as novel dual-targeted PTP1B/AKR1B1 inhibitors” (Eur J Med Chem, 2023).

Active and inactive are the calls of the source. No cut-off for these calls is given here.

Broadly, the IC50 is the concentration needed to halve the response being measured.

The target of data set [1] is T1, Aldo-keto reductase family 1 member B1 (Homo sapiens, UniProt P15121). Put plainly: Mixed non-competitive inhibition of human recombinant AKR1B1 expressed in Escherichia coli BL21(DE3)pLysS assessed as apparent dissociation constant for ESI complex using L-idose as substrate by secondary plot analysis. The gist of the method: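 AKR1B1 rates measured at varied L-idose concentrations with and without several inhibitor concentrations, then Lineweaver–Burk analysis. […] Tight binders fitted with the Morrison equation, KM for L-idose taken as 3.8 mM. At least three independent experiments.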

For data set [2], the target named is T2, Tyrosine-protein phosphatase non-receptor type 1 (Homo sapiens) (UniProt P18031).
T2 sequence (whole entry): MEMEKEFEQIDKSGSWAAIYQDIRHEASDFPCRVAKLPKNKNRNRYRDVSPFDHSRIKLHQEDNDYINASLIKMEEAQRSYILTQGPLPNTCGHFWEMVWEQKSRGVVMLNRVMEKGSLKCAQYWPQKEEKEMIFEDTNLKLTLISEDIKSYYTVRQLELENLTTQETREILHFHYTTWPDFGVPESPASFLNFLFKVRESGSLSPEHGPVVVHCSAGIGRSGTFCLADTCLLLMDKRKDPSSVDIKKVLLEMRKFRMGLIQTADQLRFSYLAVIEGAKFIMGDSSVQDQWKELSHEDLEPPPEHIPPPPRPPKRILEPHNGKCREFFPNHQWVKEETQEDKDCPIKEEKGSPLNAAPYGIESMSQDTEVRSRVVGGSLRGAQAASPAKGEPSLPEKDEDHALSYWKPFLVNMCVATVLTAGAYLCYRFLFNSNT
In words: Reversible inhibition of N-terminal polyHis-tagged human PTP1B1 (1 to 303 residues) expressed in Escherichia coli BL21(DE3)pLysS using pNPP as substrate pretreated with enzyme for 60 mins followed by 400-fold dilution with buffer containing substrate and measured after 15 mins by spectrophotometric analysis. As to conditions: time 75.0 min. The method in brief:
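PTP1B incubated 60 min at 37 °C with saturating inhibitor, then diluted 400-fold into assay buffer containing 2.5 mM pNPP. Stopped after 15 min with 0.2 M KOH; absorbance read at 400 nm. Normalized to enzyme diluted with DMSO; mean ± SEM (n = 3).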

A further data set is filed under the species Homo sapiens. Put plainly: Selectivity index, ratio of IC50 for inhibition of N-terminal polyHis-tagged human recombinant TC-PTPb (1 to 415 residues) expressed in Escherichia coli BL21(DE3)pLysS to IC50 for inhibition of N-terminal polyHis-tagged human PTP1B1 (1 to 303 residues) expressed in Escherichia coli BL21(DE3)pLysS.
Data set [3] deals with T3, Tyrosine-protein phosphatase non-receptor type 1 (Homo sapiens, UniProt P18031).
T3 sequence (P18031 whole entry): T2 sequence (whole entry)
Put plainly: Mixed non-competitive inhibition of N-terminal polyHis-tagged human PTP1B1 (1 to 303 residues) expressed in Escherichia coli BL21(DE3)pLysS assessed as apparent dissociation constant for ESI complex using pNPP as substrate by Lineweaver-Burk plot analysis. The gist of the method: (§1)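 PTP1B initial pNPP hydrolysis rates measured at seven pNPP concentrations (0.5–25 mM) and at least three inhibitor concentrations, in triplicate. Data fitted to Michaelis–Menten; KM and Vmax dependence on inhibitor analysed by Lineweaver–Burk plots.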

The target in data set [4] is T3, Tyrosine-protein phosphatase non-receptor type 1. In words: Mixed non-competitive inhibition of N-terminal polyHis-tagged human PTP1B1 (1 to 303 residues) expressed in Escherichia coli BL21(DE3)pLysS assessed as apparent dissociation constant for EI complex using pNPP as substrate by Lineweaver-Burk plot analysis. The gist of the method: as §1
For data set [5], the target named is T1, Aldo-keto reductase family 1 member B1. In words: Inhibition of human recombinant AKR1B1 expressed in Escherichia coli BL21(DE3)pLysS using L-idose as substrate by NADPH oxidation based absorbance analysis.
In data set [6] the target is T4, Tyrosine-protein phosphatase non-receptor type 1 (Mus musculus) (UniProt P35821).
T4 sequence (whole entry): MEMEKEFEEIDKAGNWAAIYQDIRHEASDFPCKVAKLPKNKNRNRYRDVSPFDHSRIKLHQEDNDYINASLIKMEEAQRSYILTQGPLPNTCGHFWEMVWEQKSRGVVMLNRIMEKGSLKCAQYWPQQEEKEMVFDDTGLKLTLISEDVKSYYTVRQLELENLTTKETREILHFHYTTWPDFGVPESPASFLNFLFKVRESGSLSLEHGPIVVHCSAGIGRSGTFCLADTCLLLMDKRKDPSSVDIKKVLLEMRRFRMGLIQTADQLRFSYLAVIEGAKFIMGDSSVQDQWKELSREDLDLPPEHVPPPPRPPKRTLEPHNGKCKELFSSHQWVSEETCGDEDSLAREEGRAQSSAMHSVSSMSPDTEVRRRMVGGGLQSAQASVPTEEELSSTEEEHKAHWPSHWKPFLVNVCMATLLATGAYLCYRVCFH
In words: Inhibition of PTP1B in mouse C2C12 cells assessed as increase in Akt phosphorylation by measuring increase in ratio of pAkt to Akt at 20 uM treated for 15 mins by western blot analysis. It counts as cell-based. The method in brief: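 C2C12 cells starved 24 h, then given 10 nM insulin, 20 µM compound, or both, for 15 min. Washed in cold PBS, lysed in 1X Laemmli buffer, run on SDS-PAGE, blotted to PVDF. Probed with antibodies to phospho-Akt and total Akt, with actin as loading control. Bands quantified; triplicate, mean ± SD (n = 3).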
On the technique in general: A western blot detects proteins with antibodies after separation by electrophoresis.

A further data set has as its system HLE. In words: Cytotoxicity against human HLE cells assessed as reduction in cell viability at 2 uM incubated for 24 to 48 hrs by MTT assay. As to conditions: time 24-48 hrs. It counts as toxicity, cell-based. The method in brief:
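HLE lens epithelial B3 cells in MEM with 20% FBS at 37 °C, exposed 24 and 48 h to compound in 0.05% DMSO. Then 1 h in MTT 0.5 mg/mL in phosphate buffer pH 7.4, formazan dissolved in 0.04 N HCl/isopropanol, absorbance 563 nm. Mean ± SEM of eleven independent measurements; Student's t test versus untreated cells.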
For orientation: Formazan colour is commonly taken as a measure of viable cells.

Data set [7] deals with T3, Tyrosine-protein phosphatase non-receptor type 1. Put plainly: Non-competitive inhibition of N-terminal polyHis-tagged human PTP1B1 (1 to 303 residues) expressed in Escherichia coli BL21(DE3)pLysS assessed as apparent dissociation constant for EI complex using pNPP as substrate by Lineweaver-Burk plot analysis. The method in brief:
as §1

For data set [8], the target named is T1, Aldo-keto reductase family 1 member B1. In words: Inhibition of AKR1B1 in human HLE cells assessed as inhibition of glucose-induced sorbitol accumulation at 2 uM incubated for 24 hrs in presence of glucose. It counts as cell-based. The gist of the method:
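HLE cells held 24 h in 75 mM D-glucose with or without 2 µM compound; 10 µM sorbinil as reference. Lysates from freeze/thaw and 10,000 × g spin were treated with perchloric acid and neutralized with KOH. Sorbitol assayed and expressed as nmol/mg protein (Bradford). Mean ± SEM of six measurements; one-way ANOVA with Tukey.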

Data set [9] has as its target T3, Tyrosine-protein phosphatase non-receptor type 1. In words: Non-competitive inhibition of N-terminal polyHis-tagged human PTP1B1 (1 to 303 residues) expressed in Escherichia coli BL21(DE3)pLysS assessed as apparent dissociation constant for ESI complex using pNPP as substrate by Lineweaver-Burk plot analysis. The method in brief:
as §1

In the case of `O=C(O)CCN1C(=O)/C(=C/c2cccc(OCCCCc3ccccc3)c2)SC1=S`, the Ki in [1] worked out at 1.1 µM; in data set [3], 6.6 µM; in data set [4] it was 0.9 µM. The inhibition entry in [2] and in [6] was “Active” throughout. Also, the Ratio IC50 in the data set filed under Homo sapiens came to 8. The IC50 in data set [5] amounted to 2.1 µM.

On to `O=C(O)CN1C(=O)/C(=C/c2cccc(OCCCCc3ccccc3)c2)SC1=S`, for which the figures for the Ki in data set [1], in data set [7] and in data set [9] were 0.03 µM, 4.6 µM and 4.3 µM, respectively. Moreover, the inhibition result in data set [2], in data set [8] and in [6] was “Active” throughout. Moreover, in the data set with HLE, the Activity entry was “Non-Toxic”. For the same compound, the IC50 in [5] is 0.06 µM.
